The source made the active and inactive calls. The calls are words filed in the database; no cut-off is given here.
What was measured:
[1] = target: T1, Transient receptor potential cation channel subfamily V member 4 (Homo sapiens, UniProt Q9HBA0); assay: Antagonist activity at human recombinant TRPV4 expressed in BacMam virus infected HEK MSRII cells assessed as inhibition of GSK634775-induced calcium […] treated 10 mins prior to TRPV4 agonist, GSK634775 by FLIPR assay
[2] = target: Sodium channel protein type 5 subunit alpha (Homo sapiens, UniProt Q14524); assay: Inhibition of human Nav1.5 expressed in HEK293 cells at >10 uM; assay type: cell-based
[3] = target: T1, Transient receptor potential cation channel subfamily V member 4; assay: Agonist activity at human TRPV4
Rattus norvegicus [4] = assay: Decrease in lung/body weight ratio in GSK1016790A-induced Sprague-Dawley rat pulmonary edema model at 10 mg/kg, iv administered 30 mins prior to GSK-1016790A injection; assay type: functional, organism-based; set-up: dose 10 mg/kg
Outline: (§1)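 Rats given vehicle, 3 or 10 mg/kg iv 30 min before iv challenge with the TRPV4 agonist GSK1016790A at rising doses. Mean arterial pressure recorded during pretreatment and after agonist. Pulmonary edema scored as wet lung weight/body weight ratio, compared with vehicle-treated rats. Plasma drug levels measured at both doses.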

[5] = Oral bioavailability in Sprague-Dawley rat at 2 mg/kg by HPLC-MS/MS analysis; assay type: ADME, organism-based; settings: in vivo
[6] = target: Voltage-dependent L-type calcium channel subunit alpha-1C (Homo sapiens, UniProt Q13936); assay: Inhibition of human Cav1.2 expressed in HEK293 cells assessed as decrease in calcium […] at >10 uM by FLIPR analysis; assay type: cell-based
Sequence of Voltage-dependent L-type calcium channel subunit alpha-1C (Q13936 whole entry): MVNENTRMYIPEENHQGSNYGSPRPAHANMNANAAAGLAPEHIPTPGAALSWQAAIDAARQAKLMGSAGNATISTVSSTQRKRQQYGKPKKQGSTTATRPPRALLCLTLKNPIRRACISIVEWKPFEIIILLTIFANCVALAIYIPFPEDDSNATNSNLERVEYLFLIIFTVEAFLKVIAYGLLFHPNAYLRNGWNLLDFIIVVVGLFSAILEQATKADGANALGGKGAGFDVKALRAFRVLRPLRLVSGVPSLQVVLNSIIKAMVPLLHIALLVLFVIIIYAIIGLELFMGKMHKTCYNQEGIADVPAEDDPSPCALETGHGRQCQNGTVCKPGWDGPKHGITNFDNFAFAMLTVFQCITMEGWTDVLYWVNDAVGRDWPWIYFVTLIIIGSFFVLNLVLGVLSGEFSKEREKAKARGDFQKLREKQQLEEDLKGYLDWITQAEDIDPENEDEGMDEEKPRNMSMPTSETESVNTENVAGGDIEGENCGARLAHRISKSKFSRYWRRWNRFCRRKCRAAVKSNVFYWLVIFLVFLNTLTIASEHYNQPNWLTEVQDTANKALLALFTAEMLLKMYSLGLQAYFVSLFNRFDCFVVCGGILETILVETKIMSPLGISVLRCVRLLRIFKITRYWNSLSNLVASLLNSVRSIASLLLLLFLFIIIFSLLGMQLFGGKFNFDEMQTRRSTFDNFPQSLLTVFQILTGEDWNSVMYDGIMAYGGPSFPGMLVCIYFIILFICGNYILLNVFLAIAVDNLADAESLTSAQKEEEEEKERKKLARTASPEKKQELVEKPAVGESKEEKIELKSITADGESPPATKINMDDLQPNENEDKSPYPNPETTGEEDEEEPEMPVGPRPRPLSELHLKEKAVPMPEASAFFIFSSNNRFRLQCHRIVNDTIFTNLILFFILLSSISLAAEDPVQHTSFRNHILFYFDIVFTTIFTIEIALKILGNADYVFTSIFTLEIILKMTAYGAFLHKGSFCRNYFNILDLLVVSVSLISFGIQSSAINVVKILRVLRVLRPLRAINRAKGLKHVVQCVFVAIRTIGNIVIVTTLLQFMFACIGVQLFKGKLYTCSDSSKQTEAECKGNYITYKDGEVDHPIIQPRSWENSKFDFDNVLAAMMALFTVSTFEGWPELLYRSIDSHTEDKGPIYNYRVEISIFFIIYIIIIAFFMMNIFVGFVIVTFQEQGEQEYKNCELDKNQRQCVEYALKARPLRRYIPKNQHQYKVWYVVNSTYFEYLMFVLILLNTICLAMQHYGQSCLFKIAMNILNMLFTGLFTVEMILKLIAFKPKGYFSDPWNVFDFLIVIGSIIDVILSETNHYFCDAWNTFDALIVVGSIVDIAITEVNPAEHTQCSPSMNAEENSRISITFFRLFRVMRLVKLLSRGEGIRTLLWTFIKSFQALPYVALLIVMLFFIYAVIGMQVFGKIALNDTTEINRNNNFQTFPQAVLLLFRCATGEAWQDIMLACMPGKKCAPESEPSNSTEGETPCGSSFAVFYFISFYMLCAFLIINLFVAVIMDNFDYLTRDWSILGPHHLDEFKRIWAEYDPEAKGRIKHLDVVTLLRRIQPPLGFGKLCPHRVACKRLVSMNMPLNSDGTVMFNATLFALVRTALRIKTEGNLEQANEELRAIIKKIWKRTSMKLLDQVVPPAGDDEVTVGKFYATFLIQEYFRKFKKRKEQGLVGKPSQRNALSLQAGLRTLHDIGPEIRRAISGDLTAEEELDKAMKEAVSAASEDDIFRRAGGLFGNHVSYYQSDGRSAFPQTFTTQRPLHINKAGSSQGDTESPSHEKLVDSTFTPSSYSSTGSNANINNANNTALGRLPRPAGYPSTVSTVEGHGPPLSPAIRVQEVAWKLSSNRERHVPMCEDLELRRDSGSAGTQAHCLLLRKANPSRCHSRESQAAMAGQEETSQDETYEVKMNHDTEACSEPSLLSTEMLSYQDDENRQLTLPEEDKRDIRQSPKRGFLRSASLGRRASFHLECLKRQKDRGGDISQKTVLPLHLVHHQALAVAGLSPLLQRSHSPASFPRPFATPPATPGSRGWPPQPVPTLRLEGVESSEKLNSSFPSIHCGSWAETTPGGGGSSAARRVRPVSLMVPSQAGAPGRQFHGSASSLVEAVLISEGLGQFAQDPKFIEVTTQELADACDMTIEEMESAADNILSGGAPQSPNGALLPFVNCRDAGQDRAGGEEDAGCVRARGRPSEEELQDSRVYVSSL

Plasma [7] = assay: Fraction unbound in human plasma; assay type: ADME, cell-free
Plasma [8] = assay: Fraction unbound in rat plasma; assay type: ADME, cell-free
Rattus norvegicus [9] = assay: Reduction of GSK-1016790A-induced decrease in mean arterial pressure in iv dosed Sprague-Dawley rat administered 30 mins prior to GSK-1016790A injection; assay type: functional, organism-based; settings: Artery
Outline: as §1

[10] = target: Transient receptor potential cation channel subfamily V member 4 (Rattus norvegicus) (UniProt Q9ERZ8); assay: Agonist activity at rat TRPV4
Sequence of Transient receptor potential cation channel subfamily V member 4 (Rattus norvegicus) (Q9ERZ8 whole entry): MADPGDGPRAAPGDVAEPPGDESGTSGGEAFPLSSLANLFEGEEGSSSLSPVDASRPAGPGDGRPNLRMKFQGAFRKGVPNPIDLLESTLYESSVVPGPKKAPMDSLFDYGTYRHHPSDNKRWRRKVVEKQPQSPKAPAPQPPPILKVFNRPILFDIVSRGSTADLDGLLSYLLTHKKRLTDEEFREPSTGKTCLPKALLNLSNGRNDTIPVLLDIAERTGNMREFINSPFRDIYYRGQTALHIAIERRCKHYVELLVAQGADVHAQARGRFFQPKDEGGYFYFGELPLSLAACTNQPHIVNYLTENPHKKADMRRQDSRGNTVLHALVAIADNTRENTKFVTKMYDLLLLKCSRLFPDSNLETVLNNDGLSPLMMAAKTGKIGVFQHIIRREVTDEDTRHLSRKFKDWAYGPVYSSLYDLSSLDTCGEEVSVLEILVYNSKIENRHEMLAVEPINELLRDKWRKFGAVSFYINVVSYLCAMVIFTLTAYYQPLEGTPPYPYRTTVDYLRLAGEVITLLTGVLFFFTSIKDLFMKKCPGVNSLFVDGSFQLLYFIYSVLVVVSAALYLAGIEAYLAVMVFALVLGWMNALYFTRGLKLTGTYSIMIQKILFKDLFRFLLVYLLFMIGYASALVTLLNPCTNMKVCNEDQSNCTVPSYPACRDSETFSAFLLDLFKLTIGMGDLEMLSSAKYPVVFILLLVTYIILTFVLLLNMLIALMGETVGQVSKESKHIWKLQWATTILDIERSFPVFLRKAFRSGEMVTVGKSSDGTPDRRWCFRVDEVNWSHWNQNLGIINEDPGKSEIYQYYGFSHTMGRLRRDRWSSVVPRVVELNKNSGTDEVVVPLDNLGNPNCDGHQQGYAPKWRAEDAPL

Rattus norvegicus [11] = assay: Effect on mean arterial pressure in Sprague-Dawley rat at 3 to 10 mg/kg, iv; assay type: ADME, organism-based, Artery; set-up: dose 3-10 mg/kg, route intravenous; settings: in vivo
Outline: as §1

[12] = target: Potassium voltage-gated channel subfamily A member 5 (Homo sapiens) (UniProt P22460); assay: Inhibition of human Kv1.5 expressed in CHO cells assessed as decrease in channel current at > 10 uM by patch clamp analysis; assay type: cell-based
Sequence of Potassium voltage-gated channel subfamily A member 5 (Homo sapiens) (P22460 whole entry): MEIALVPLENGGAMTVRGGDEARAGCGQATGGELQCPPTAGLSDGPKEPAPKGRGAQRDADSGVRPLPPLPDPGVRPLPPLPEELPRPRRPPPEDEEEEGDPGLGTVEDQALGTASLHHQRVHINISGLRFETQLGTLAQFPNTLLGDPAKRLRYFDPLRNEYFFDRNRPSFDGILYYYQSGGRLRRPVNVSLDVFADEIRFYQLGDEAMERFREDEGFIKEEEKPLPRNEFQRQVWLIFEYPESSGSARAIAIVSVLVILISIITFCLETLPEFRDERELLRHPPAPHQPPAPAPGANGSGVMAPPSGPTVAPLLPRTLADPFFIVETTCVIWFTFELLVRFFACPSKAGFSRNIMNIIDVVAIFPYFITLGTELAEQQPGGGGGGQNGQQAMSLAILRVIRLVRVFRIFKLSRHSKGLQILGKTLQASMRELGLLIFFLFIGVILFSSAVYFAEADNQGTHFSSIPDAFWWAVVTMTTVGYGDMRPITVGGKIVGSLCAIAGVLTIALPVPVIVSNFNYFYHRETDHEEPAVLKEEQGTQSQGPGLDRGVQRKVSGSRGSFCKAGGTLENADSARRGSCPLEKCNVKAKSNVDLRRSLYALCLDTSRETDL

[13] = target: Transient receptor potential cation channel subfamily V member 4 (Rattus norvegicus, UniProt Q9ERZ8); assay: Antagonist activity at rat TRPV4
Sequence of Transient receptor potential cation channel subfamily V member 4 (Rattus norvegicus, UniProt Q9ERZ8) (Q9ERZ8 whole entry): as the sequence (Q9ERZ8 whole entry) above

[14] = (§2) Half life in Sprague-Dawley rat plasma at 2 mg/kg, po by HPLC-MS/MS analysis; assay type: ADME, organism-based; set-up: dose 2 mg/kg, route oral; settings: Sprague-Dawley, plasma
Rattus norvegicus [15] = assay: Decrease in lung/body weight ratio in GSK1016790A-induced Sprague-Dawley rat pulmonary edema model at 3 mg/kg, iv administered 30 mins prior to GSK-1016790A injection; assay type: functional, organism-based; set-up: dose 3 mg/kg
Outline: as §1

[16] = Clearance in Sprague-Dawley rat plasma at 1 mg/kg, iv by HPLC-MS/MS analysis; assay type: ADME, organism-based; set-up: dose 1 mg/kg, route intravenous
Plasma [17] = assay: Stability of the compound in Sprague-Dawley rat plasma at 1 mg/kg, iv by HPLC-MS/MS analysis; assay type: ADME, organism-based; set-up: dose 1 mg/kg, route intravenous; settings: in vivo
Plasma [18] = assay: as §2; assay type: ADME, organism-based; set-up: dose 2 mg/kg, route oral; settings: in vivo, BLD = below limit of detection

T1 sequence (Q9HBA0 whole entry): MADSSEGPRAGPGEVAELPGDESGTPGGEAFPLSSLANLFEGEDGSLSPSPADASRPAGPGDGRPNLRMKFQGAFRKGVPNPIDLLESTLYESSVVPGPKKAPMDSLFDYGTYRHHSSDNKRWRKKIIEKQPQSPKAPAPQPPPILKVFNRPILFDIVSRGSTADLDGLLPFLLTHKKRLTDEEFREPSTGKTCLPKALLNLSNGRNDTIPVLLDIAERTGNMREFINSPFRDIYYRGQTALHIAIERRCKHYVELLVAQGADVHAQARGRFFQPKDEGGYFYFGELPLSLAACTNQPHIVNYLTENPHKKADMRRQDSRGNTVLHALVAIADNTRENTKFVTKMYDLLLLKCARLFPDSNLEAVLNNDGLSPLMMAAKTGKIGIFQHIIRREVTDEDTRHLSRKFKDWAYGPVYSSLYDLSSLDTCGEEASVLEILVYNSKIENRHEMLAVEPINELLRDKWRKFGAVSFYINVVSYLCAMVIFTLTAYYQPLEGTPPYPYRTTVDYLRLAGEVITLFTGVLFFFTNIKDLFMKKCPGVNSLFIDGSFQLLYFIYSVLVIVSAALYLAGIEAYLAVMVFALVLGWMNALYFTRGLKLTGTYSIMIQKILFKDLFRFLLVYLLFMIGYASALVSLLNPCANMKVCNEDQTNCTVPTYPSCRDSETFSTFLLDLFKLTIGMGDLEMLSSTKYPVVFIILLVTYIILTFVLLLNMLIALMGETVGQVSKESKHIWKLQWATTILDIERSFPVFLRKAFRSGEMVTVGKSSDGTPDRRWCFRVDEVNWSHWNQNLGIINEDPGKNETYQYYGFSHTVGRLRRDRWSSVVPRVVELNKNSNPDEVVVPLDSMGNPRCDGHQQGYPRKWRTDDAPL

IC50 [1] [nM]	bioavailability [5] [%]	half-life [14] [h]	clearance [16] [mL/min/kg]	Compound	also measured
1260	–	–	–	CC(C)Nc1nc2c(C(=O)N(C)C)c(Cl)c(Cl)cc2n1C1CCN(C(=O)c2ccc(C(C)(C)C)cc2)CC1	–
> 10000	–	–	–	CC(C)Nc1nc2c(C(=O)N(C)C)c(Cl)c(Cl)cc2n1C1CCN(c2ccc(C(C)(C)C(=O)O)cc2)CC1	–
631	–	–	–	CC(C)Nc1nc2c(C(=O)N(C)C)c(Cl)c(Cl)cc2n1-c1ccc(N2CCCCC2)cc1	–
31.6	31	1.6	13	CC(C)Nc1nc2c(C(=O)N(C)C)c(Cl)c(Cl)cc2n1C1CCN(c2ccc(C(C)(C)C#N)cc2)CC1	inhibition (INH) [2]: Not Active; Activity [3]: inactive; Activity (Rattus norvegicus [4]): Active; inhibition (INH) [6]: Not Active; Cp(f) (Plasma [7]): 4.4%; Cp(f) (Plasma [8]): 3.3%; Activity (Rattus norvegicus [9]): Dose-dependent effect; Activity [10]: inactive; Activity (Rattus norvegicus [11]): Non-toxic; inhibition [12]: inactive; IC50 [13]: 32 nM; Activity (Rattus norvegicus [15]): inactive
15.8	–	–	–	COC(=O)C(C)(C)c1ccc(N2CCC(n3c(NC(C)C)nc4c(C(=O)N(C)C)c(Cl)c(Cl)cc43)CC2)cc1	Stability (Plasma [17]): Unstable; t1/2 (Plasma [18]): BLD
31.6	7	2.8	9.3	CC(C)Nc1nc2c(C(=O)N(C)C)c(Cl)c(Cl)cc2n1C1CCN(c2ccc(C3CCCCC3)cc2)CC1	–
2510	–	–	–	CC(C)Nc1nc2c(C(=O)N(C)C)c(Cl)c(Cl)cc2n1C1CCN(C(=O)Nc2ccccc2)CC1	–
12.6	36	2.1	46	CC(C)Nc1nc2c(C(=O)N(C)C)c(Cl)c(Cl)cc2n1C1CCN(c2ccc(OC(C)C)cc2)CC1	–
5010	–	–	–	CC(C)Nc1nc2c(C(=O)N(C)C)c(Cl)c(Cl)cc2n1CC1CCN(c2ccccc2)CC1	–
126	76	3.2	12	Cc1cccc(N2CCC(n3c(NC(C)C)nc4c(C(=O)N(C)C)c(Cl)c(Cl)cc43)CC2)c1	–
126	38	1.6	18	Cc1ccc(N2CCC(n3c(NC(C)C)nc4c(C(=O)N(C)C)c(Cl)c(Cl)cc43)CC2)cc1	–
3.2	22	2.1	25	CC(C)Nc1nc2c(C(=O)N(C)C)c(Cl)c(Cl)cc2n1C1CCN(c2ccc(C3(C#N)CCOCC3)cc2)CC1	–
50.1	39	3.7	34	CC(C)Nc1nc2c(C(=O)N(C)C)c(Cl)c(Cl)cc2n1C1CCN(c2ccc(C(C)(C)C)cc2)CC1	–
3980	–	–	–	CC(C)Nc1nc2c(C(=O)N(C)C)c(Cl)c(Cl)cc2n1C1CCN(S(=O)(=O)c2ccc(Cl)cc2)CC1	–
200	–	–	–	CC(C)Nc1nc2c(C(=O)N(C)C)c(Cl)c(Cl)cc2n1C1CCN(c2ccccc2)CC1	–

Compound	IC50 [1] [nM]	bioavailability [5] [%]	half-life [14] [h]	clearance [16] [mL/min/kg]	also measured
CC(C)Nc1nc2c(C(=O)N(C)C)c(Cl)c(Cl)cc2n1C1CCN(Cc2ccccc2)CC1	1000	–	–	–	–
